ChEMBL document CHEMBL3414514, “Synthesis and pharmacological evaluation of novel bisindole derivatives bearing oximes moiety: identification of novel proapoptotic agents” (Eur J Med Chem, 2015)
pIC50: −log10 of the molar value.

Test system: not listed separately
Assay: Cytotoxicity against human SKOV3 cells after 2 days by MTT assay
Assay type: functional, cell-based
Details: SK-OV-3, 48 h
How it was run: (§1)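 Cells grown in medium with 10% heat-inactivated FBS at 37 C under 5% CO2. Compounds dissolved in medium with 1% DMSO; controls received 1% DMSO. After 2 days, MTT (10 mg/mL) added for 4 h, formazan dissolved in DMSO and absorbance read at 570/630 nm. Survival taken relative to negative control; IC50 by Bliss method (n = 5), at least three independent experiments.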
In the case of `O/N=C1/C(c2c[nH]c3ccc(Br)cc23)=Nc2ccc(Br)cc21`, the pIC50 was 4.72. Work on `Cc1cccc2c1N=C(c1c[nH]c3c(C)cccc13)/C2=N/OCc1cccc(Cl)c1` yielded a pIC50 of 4.58. Compound `O=[N+]([O-])c1ccc2c(c1)/C(=N\O)C(c1c[nH]c3ccc([N+](=O)[O-])cc13)=N2` has a pIC50 of 4.97. With `O=c1[nH]cc(F)c(=O)[nH]1` [FLUOROURACIL] the pIC50 was 4.56. In the case of `O/N=C1/C(c2c[nH]c3cc(F)ccc23)=Nc2cc(F)ccc21`, the pIC50 was 4.78. In the case of `Cc1ccc(CO/N=C2/C(c3c[nH]c4ccc(Br)cc34)=Nc3ccc(Br)cc32)cc1`, the pIC50 was 5.14. Compound `Nc1ccc2c(c1)/C(=N\O)C(c1c[nH]c3ccc(N)cc13)=N2` has a pIC50 of 4.76. Compound `CCCCO/N=C1/C(c2c[nH]c3ccccc23)=Nc2ccccc21` has a pIC50 of 4.34. `FC(F)(F)c1ccc(CO/N=C2/C(c3c[nH]c4ccccc34)=Nc3ccccc32)cc1` showed a pIC50 of 4.62.

Test system: HUVEC
Assay: Cytotoxicity against human HUVEC cells after 2 days by MTT assay
Assay type: cell-based
Details: 48 h
How it was run: as §1
With `O/N=C1/C(c2c[nH]c3ccc(Br)cc23)=Nc2ccc(Br)cc21` the pIC50 was < 4.00. For `Cc1cccc2c1N=C(c1c[nH]c3c(C)cccc13)/C2=N/OCc1cccc(Cl)c1`, the pIC50 was < 4.00. For `O=[N+]([O-])c1ccc2c(c1)/C(=N\O)C(c1c[nH]c3ccc([N+](=O)[O-])cc13)=N2`, the pIC50 was < 4.00. In the case of `O/N=C1/C(c2c[nH]c3cc(F)ccc23)=Nc2cc(F)ccc21`, the pIC50 was < 4.00. With `Cc1ccc(CO/N=C2/C(c3c[nH]c4ccc(Br)cc34)=Nc3ccc(Br)cc32)cc1` the pIC50 was < 4.00. In the case of `Nc1ccc2c(c1)/C(=N\O)C(c1c[nH]c3ccc(N)cc13)=N2`, the pIC50 was < 4.00. With `CCCCO/N=C1/C(c2c[nH]c3ccccc23)=Nc2ccccc21` the pIC50 was < 4.00. With `FC(F)(F)c1ccc(CO/N=C2/C(c3c[nH]c4ccccc34)=Nc3ccccc32)cc1` the pIC50 was < 4.00.

Test system: HepG2
Assay: Cytotoxicity against human HepG2 cells after 2 days by MTT assay
Assay type: functional, cell-based
Details: HepG2, 48 h
How it was run: as §1
For `O/N=C1/C(c2c[nH]c3ccc(Br)cc23)=Nc2ccc(Br)cc21`, the pIC50 was 4.84. `Cc1cccc2c1N=C(c1c[nH]c3c(C)cccc13)/C2=N/OCc1cccc(Cl)c1` showed a pIC50 of 4.64. In the case of `O=[N+]([O-])c1ccc2c(c1)/C(=N\O)C(c1c[nH]c3ccc([N+](=O)[O-])cc13)=N2`, the pIC50 was 5.08. Work on `O=c1[nH]cc(F)c(=O)[nH]1` [FLUOROURACIL] yielded a pIC50 of 4.50. `O/N=C1/C(c2c[nH]c3cc(F)ccc23)=Nc2cc(F)ccc21` gave a pIC50 of 4.86. Work on `Cc1ccc(CO/N=C2/C(c3c[nH]c4ccc(Br)cc34)=Nc3ccc(Br)cc32)cc1` yielded a pIC50 of 4.69. In the case of `Nc1ccc2c(c1)/C(=N\O)C(c1c[nH]c3ccc(N)cc13)=N2`, the pIC50 was 4.73. For `CCCCO/N=C1/C(c2c[nH]c3ccccc23)=Nc2ccccc21`, the pIC50 was 4.47. With `FC(F)(F)c1ccc(CO/N=C2/C(c3c[nH]c4ccccc34)=Nc3ccccc32)cc1` the pIC50 was 4.65.

Test system: not listed separately
Assay: Cytotoxicity against human T24 cells after 2 days by MTT assay
Assay type: functional, cell-based
Details: T-24, 48 h
How it was run: as §1
For `O/N=C1/C(c2c[nH]c3ccc(Br)cc23)=Nc2ccc(Br)cc21`, the pIC50 was 4.90. `Cc1cccc2c1N=C(c1c[nH]c3c(C)cccc13)/C2=N/OCc1cccc(Cl)c1` showed a pIC50 of 4.76. For `O=[N+]([O-])c1ccc2c(c1)/C(=N\O)C(c1c[nH]c3ccc([N+](=O)[O-])cc13)=N2`, the pIC50 was 4.88. `O=c1[nH]cc(F)c(=O)[nH]1` [FLUOROURACIL] gave a pIC50 of 4.39. Work on `O/N=C1/C(c2c[nH]c3cc(F)ccc23)=Nc2cc(F)ccc21` yielded a pIC50 of 4.93. Work on `Cc1ccc(CO/N=C2/C(c3c[nH]c4ccc(Br)cc34)=Nc3ccc(Br)cc32)cc1` yielded a pIC50 of 4.67. In the case of `Nc1ccc2c(c1)/C(=N\O)C(c1c[nH]c3ccc(N)cc13)=N2`, the pIC50 was 5.03. Work on `CCCCO/N=C1/C(c2c[nH]c3ccccc23)=Nc2ccccc21` yielded a pIC50 of 4.45. Compound `FC(F)(F)c1ccc(CO/N=C2/C(c3c[nH]c4ccccc34)=Nc3ccccc32)cc1` has a pIC50 of 4.72.

Test system: NCI-H460
Assay: Cytotoxicity against human NCI-H460 cells after 2 days by MTT assay
Assay type: functional, cell-based
Details: NCI-H460, 48 h
How it was run: as §1
For `O/N=C1/C(c2c[nH]c3ccc(Br)cc23)=Nc2ccc(Br)cc21`, the pIC50 was 4.72. In the case of `Cc1cccc2c1N=C(c1c[nH]c3c(C)cccc13)/C2=N/OCc1cccc(Cl)c1`, the pIC50 was 4.64. With `O=[N+]([O-])c1ccc2c(c1)/C(=N\O)C(c1c[nH]c3ccc([N+](=O)[O-])cc13)=N2` the pIC50 was 4.94. With `O=c1[nH]cc(F)c(=O)[nH]1` [FLUOROURACIL] the pIC50 was 4.34. `O/N=C1/C(c2c[nH]c3cc(F)ccc23)=Nc2cc(F)ccc21` gave a pIC50 of 4.65. With `Cc1ccc(CO/N=C2/C(c3c[nH]c4ccc(Br)cc34)=Nc3ccc(Br)cc32)cc1` the pIC50 was 4.98. For `Nc1ccc2c(c1)/C(=N\O)C(c1c[nH]c3ccc(N)cc13)=N2`, the pIC50 was 4.70. Work on `CCCCO/N=C1/C(c2c[nH]c3ccccc23)=Nc2ccccc21` yielded a pIC50 of 4.37. For `FC(F)(F)c1ccc(CO/N=C2/C(c3c[nH]c4ccccc34)=Nc3ccccc32)cc1`, the pIC50 was 4.62.

Test system: not listed separately
Assay: Cytotoxicity against human SPCA2 cells after 2 days by MTT assay
Assay type: functional, cell-based
Details: SPCA2, 48 h
How it was run: as §1
In the case of `O/N=C1/C(c2c[nH]c3ccc(Br)cc23)=Nc2ccc(Br)cc21`, the pIC50 was 4.94. `Cc1cccc2c1N=C(c1c[nH]c3c(C)cccc13)/C2=N/OCc1cccc(Cl)c1` gave a pIC50 of 4.74. `O=[N+]([O-])c1ccc2c(c1)/C(=N\O)C(c1c[nH]c3ccc([N+](=O)[O-])cc13)=N2` showed a pIC50 of 4.95. In the case of `O=c1[nH]cc(F)c(=O)[nH]1` [FLUOROURACIL], the pIC50 was 4.36. In the case of `O/N=C1/C(c2c[nH]c3cc(F)ccc23)=Nc2cc(F)ccc21`, the pIC50 was 5.00. With `Cc1ccc(CO/N=C2/C(c3c[nH]c4ccc(Br)cc34)=Nc3ccc(Br)cc32)cc1` the pIC50 was 4.82. `Nc1ccc2c(c1)/C(=N\O)C(c1c[nH]c3ccc(N)cc13)=N2` gave a pIC50 of 4.78. Compound `CCCCO/N=C1/C(c2c[nH]c3ccccc23)=Nc2ccccc21` has a pIC50 of 4.53. With `FC(F)(F)c1ccc(CO/N=C2/C(c3c[nH]c4ccccc34)=Nc3ccccc32)cc1` the pIC50 was 4.67.

Test system: A549
Assay: Cytotoxicity against human A549 cells after 2 days by MTT assay
Assay type: functional, cell-based
Details: A549, 48 h
How it was run: as §1
With `O/N=C1/C(c2c[nH]c3ccc(Br)cc23)=Nc2ccc(Br)cc21` the pIC50 was 4.79. Compound `Cc1cccc2c1N=C(c1c[nH]c3c(C)cccc13)/C2=N/OCc1cccc(Cl)c1` has a pIC50 of 4.50. `O=[N+]([O-])c1ccc2c(c1)/C(=N\O)C(c1c[nH]c3ccc([N+](=O)[O-])cc13)=N2` gave a pIC50 of 4.98. In the case of `O=c1[nH]cc(F)c(=O)[nH]1` [FLUOROURACIL], the pIC50 was 4.42. Compound `O/N=C1/C(c2c[nH]c3cc(F)ccc23)=Nc2cc(F)ccc21` has a pIC50 of 4.67. In the case of `Cc1ccc(CO/N=C2/C(c3c[nH]c4ccc(Br)cc34)=Nc3ccc(Br)cc32)cc1`, the pIC50 was 4.88. Compound `Nc1ccc2c(c1)/C(=N\O)C(c1c[nH]c3ccc(N)cc13)=N2` has a pIC50 of 4.83. Work on `CCCCO/N=C1/C(c2c[nH]c3ccccc23)=Nc2ccccc21` yielded a pIC50 of 4.43. Compound `FC(F)(F)c1ccc(CO/N=C2/C(c3c[nH]c4ccccc34)=Nc3ccccc32)cc1` has a pIC50 of 4.66.

Test system: MGC-803
Assay: Cytotoxicity against human MGC803 cells after 2 days by MTT assay
Assay type: functional, cell-based
Details: MGC-803, 48 h
How it was run: as §1
Work on `O/N=C1/C(c2c[nH]c3ccc(Br)cc23)=Nc2ccc(Br)cc21` yielded a pIC50 of 4.88. Work on `Cc1cccc2c1N=C(c1c[nH]c3c(C)cccc13)/C2=N/OCc1cccc(Cl)c1` yielded a pIC50 of 4.58. With `O=[N+]([O-])c1ccc2c(c1)/C(=N\O)C(c1c[nH]c3ccc([N+](=O)[O-])cc13)=N2` the pIC50 was 4.97. In the case of `O/N=C1/C(c2c[nH]c3cc(F)ccc23)=Nc2cc(F)ccc21`, the pIC50 was 4.66. `Cc1ccc(CO/N=C2/C(c3c[nH]c4ccc(Br)cc34)=Nc3ccc(Br)cc32)cc1` showed a pIC50 of 4.51. In the case of `Nc1ccc2c(c1)/C(=N\O)C(c1c[nH]c3ccc(N)cc13)=N2`, the pIC50 was 4.88. `CCCCO/N=C1/C(c2c[nH]c3ccccc23)=Nc2ccccc21` gave a pIC50 of 4.63. For `FC(F)(F)c1ccc(CO/N=C2/C(c3c[nH]c4ccccc34)=Nc3ccccc32)cc1`, the pIC50 was 4.51.
